Reference: ChEMBL document CHEMBL2331115, “Development of silicon-containing bis-phenol derivatives as androgen receptor antagonists: selectivity switching by C/Si exchange” (Bioorg Med Chem, 2013)
Calls of active or inactive are those of the source. The rule behind the calls is not given here.

How the values were obtained:
Androgen receptor = target: T1, Androgen receptor (Homo sapiens, UniProt P10275); assay: Antagonist activity at human androgen receptor expressed in HEK293 cells assessed as inhibition of transcriptional activity by luciferase and beta-galactosidase reporter gene assay; assay type: cell-based
T1 sequence (P10275 whole entry): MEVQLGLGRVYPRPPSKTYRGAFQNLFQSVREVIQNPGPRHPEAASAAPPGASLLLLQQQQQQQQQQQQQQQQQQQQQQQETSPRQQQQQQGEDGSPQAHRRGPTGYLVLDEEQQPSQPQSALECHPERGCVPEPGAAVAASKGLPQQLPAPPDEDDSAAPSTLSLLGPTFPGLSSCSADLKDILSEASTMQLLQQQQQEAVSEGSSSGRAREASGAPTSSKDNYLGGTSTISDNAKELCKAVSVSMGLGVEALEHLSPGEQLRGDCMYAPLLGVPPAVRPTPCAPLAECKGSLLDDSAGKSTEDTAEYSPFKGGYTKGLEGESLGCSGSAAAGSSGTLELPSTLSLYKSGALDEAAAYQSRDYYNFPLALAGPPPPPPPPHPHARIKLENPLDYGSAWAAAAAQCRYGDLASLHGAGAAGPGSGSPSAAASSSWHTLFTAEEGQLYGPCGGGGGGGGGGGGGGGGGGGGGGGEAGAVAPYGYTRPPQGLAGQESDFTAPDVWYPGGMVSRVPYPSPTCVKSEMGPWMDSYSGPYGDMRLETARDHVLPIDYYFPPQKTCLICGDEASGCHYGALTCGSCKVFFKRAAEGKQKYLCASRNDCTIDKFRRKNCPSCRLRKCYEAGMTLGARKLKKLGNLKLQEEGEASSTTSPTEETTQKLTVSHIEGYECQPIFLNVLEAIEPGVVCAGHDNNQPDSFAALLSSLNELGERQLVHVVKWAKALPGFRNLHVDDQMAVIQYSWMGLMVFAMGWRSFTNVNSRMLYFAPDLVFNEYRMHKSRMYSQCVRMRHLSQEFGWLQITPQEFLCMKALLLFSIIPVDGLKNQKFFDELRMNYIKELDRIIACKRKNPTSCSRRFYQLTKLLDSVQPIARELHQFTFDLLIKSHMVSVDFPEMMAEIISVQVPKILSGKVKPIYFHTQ

[1] = target: T2, Vitamin D3 receptor (Homo sapiens) (UniProt P11473); assay: Agonist activity at CMX-GAL4 tagged human VDR expressed in HEK293 cells assessed as increase in transcriptional activity by luciferase reporter gene assay; assay type: cell-based
T2 sequence (whole entry): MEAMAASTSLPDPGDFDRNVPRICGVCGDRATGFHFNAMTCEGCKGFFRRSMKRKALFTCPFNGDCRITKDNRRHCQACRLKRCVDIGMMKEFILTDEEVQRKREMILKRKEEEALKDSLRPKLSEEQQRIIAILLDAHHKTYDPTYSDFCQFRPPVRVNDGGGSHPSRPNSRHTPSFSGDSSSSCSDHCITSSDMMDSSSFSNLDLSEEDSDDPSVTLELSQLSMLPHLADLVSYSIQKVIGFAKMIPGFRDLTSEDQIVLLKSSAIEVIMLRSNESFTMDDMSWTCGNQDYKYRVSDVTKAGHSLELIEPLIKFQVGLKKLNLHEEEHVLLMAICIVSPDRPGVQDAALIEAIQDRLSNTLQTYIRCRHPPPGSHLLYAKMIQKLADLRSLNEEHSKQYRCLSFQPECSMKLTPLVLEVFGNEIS
How it was run: (§1)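 GAL4-hVDR ligand-binding fusion (CMX-GAL4 N-hVDR, 15 ng/well) cotransfected by calcium phosphate into HEK293 cells with TK-MH100x4-Luc reporter (50 ng) and β-galactosidase plasmid (10 ng). Cells grown in DMEM with 5% FBS, 37 °C, 5% CO2. Compound added 22 h post-transfection and cells harvested 16–20 h later. Luciferase normalized to β-galactosidase, means of triplicates. PC50 is the concentration giving 50% of the positive-control response.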

[2] = target: Androgen receptor (Mus musculus) (UniProt P19091); assay: Potency index, ratio of IC50 for hydroxyflutamide to IC50 for compound against androgen receptor in androgen-dependent mouse SC3 cells assessed as inhibition of testosterone-induced cell growth after 3 days; assay type: cell-based; conditions: SC-3
How it was run: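 SC-3 cells cultured 3 days at 37 °C, 5% CO2 in MEM-Alpha with 2% FBS and 10 nM testosterone, with or without compound. Cell number with testosterone alone set as 100%. IC50 is the concentration halving the testosterone-induced increase in cells, means of three experiments. Index is the reference antagonist IC50 divided by the compound IC50.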

[3] = target: Androgen receptor (Mus musculus) (UniProt P19091); assay: Agonist activity at androgen receptor in androgen-dependent mouse SC3 cells assessed as stimulation of cell growth after 3 days; assay type: cell-based; conditions: SC-3
How it was run: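 Androgen-dependent mouse Shionogi carcinoma SC-3 cells grown 3 days at 37 °C, 5% CO2 in MEM-Alpha with 2% FBS plus test compound. Growth promotion scored by cell count.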

Homo sapiens = organism: Homo sapiens; assay: Selectivity index, ratio of agonist PC50 for CMX-GAL4 tagged human VDR to antagonist IC50 for human androgen receptor
How it was run: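 Ratio of VDR PC50 to AR IC50. VDR PC50 comes from the GAL4-hVDR luciferase assay in HEK293 cells (50% of positive-control activity). AR IC50 is inhibition of hAR/ARE-luciferase transcription in HEK293 cells under testosterone, both β-galactosidase-normalized, means of three experiments.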

[4] = target: T3, Androgen receptor (Homo sapiens) (UniProt P10275); assay: Agonist activity at human androgen receptor expressed in HEK293 cells assessed as increase in transcriptional activity in presence of 0.3 nM testosterone by luciferase and beta-galactosidase reporter gene assay; assay type: cell-based
T3 sequence (whole entry): T1 sequence (P10275 whole entry)
How it was run: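 HEK293 cells in DMEM with 5% FBS, calcium-phosphate cotransfected with pSG5-hAR (33 ng/well), ARE-tlc-Luc reporter (33 ng) and β-galactosidase plasmid (10 ng). Compounds added 22 h after transfection, with 0.3 nM testosterone present. Harvested about 16–20 h later. Luciferase read and normalized to β-galactosidase, means of triplicates.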

HL-60 = assay: Induction of monocytic cell differentiation in human HL60 cells
LNCaP = assay: Growth inhibition of human LNCAP cells
Vitamin D3 receptor = target: T4, Vitamin D3 receptor (Homo sapiens, UniProt P11473); assay: Agonist activity at VDR (unknown origin) by reporter gene assay; how it was run: as §1
T4 sequence (P11473 whole entry): T2 sequence (whole entry)

Chain of Androgen receptor (Mus musculus) (P19091 whole entry): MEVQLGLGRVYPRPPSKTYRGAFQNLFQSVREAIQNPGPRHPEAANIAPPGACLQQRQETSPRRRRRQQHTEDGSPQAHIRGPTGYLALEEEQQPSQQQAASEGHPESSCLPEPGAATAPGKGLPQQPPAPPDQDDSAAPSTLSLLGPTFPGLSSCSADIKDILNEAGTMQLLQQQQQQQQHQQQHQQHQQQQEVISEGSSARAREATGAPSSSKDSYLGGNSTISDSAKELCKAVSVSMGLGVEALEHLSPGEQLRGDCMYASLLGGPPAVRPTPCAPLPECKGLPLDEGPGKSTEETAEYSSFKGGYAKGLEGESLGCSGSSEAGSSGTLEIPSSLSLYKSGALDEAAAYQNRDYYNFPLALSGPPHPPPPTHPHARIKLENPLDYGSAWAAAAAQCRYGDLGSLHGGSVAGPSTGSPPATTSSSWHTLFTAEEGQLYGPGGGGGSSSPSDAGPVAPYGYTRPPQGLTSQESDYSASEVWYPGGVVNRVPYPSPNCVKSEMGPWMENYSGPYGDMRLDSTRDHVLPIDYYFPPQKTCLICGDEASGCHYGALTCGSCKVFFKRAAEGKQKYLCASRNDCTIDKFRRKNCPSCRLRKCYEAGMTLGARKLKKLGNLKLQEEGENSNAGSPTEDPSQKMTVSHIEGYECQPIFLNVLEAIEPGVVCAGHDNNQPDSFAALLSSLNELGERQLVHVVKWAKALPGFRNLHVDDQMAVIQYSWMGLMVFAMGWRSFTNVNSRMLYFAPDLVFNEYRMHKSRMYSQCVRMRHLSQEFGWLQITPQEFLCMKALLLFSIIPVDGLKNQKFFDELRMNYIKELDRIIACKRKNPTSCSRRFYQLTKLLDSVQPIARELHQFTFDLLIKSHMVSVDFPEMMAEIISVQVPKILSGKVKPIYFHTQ

Row | Structure (SMILES) | IC50 (Androgen receptor) [µM] | PC50 [1] | Ratio IC50 [2] | Activity [3] | Selectivity Index (Homo sapiens) | Activity [4] | EC50 (HL-60) [µM] | EC50 (LNCaP) [µM] | EC50 (Vitamin D3 receptor) [µM]
1 | CC[Si](CC)(c1ccc(OCC(=O)C(C)(C)C)c(C)c1)c1ccc(OC[C@@H](O)CO)c(C)c1 | > 10 | 2 µM |  |  |  |  |  |  | 
2 | CC[Si](CC)(c1ccc(OC[C@H](O)CO)c(C)c1)c1ccc(OC[C@@H](O)C(C)(C)C)c(C)c1 | 7.4 | > 10 µM | 20 | inactive | > 1.4 |  |  |  | 
3 | CCC(CC)(c1ccc(OCC(=O)C(C)(C)C)c(C)c1)c1ccc(OCC2CO2)c(C)c1 (racemic) | > 10 | 0.68 µM |  |  | < 0.068 | inactive |  |  | 
4 | CCC(CC)(c1ccc(OCC(=O)C(C)(C)C)c(C)c1)c1ccc(OCC(=O)C(C)(C)C)c(C)c1 | > 10 | 4.6 µM |  |  | < 0.46 | inactive | 0.03 | 0.02 | 0.04
5 | CCC(CC)(c1ccc(OCC(O)CO)c(C)c1)c1ccc(OCC(O)C(C)(C)C)c(C)c1 (mixture of isomers) [LG-190178] | > 10 | 0.14 µM |  |  |  | inactive | 0.03 | 0.02 | 
6 | CC[Si](CC)(c1ccc(NC[C@H](O)CO)c(C)c1)c1ccc(OCC(=O)C(C)(C)C)c(C)c1 | > 10 | 2.5 µM |  |  |  |  |  |  | 
7 | CC[Si](CC)(c1ccc(OC[C@@H](O)CO)c(C)c1)c1ccc(OC[C@@H](O)C(C)(C)C)c(C)c1 | 8.3 | 2.2 µM |  |  | 0.27 |  |  |  | 
8 | CC[Si](CC)(c1ccc(OC[C@@H](O)CO)c(C)c1)c1ccc(OC[C@H](O)C(C)(C)C)c(C)c1 (mixture of isomers) | 5.8 | 0.81 µM |  |  | 0.14 |  |  |  | 
9 | CC[Si](CC)(c1ccc(OCC(=O)C(C)(C)C)c(C)c1)c1ccc(OCC(=O)C(C)(C)C)c(C)c1 | 6.2 | > 30 µM |  |  | > 4.8 | inactive |  |  | 
10 | CC[Si](CC)(c1ccc(OCC(=O)C(C)(C)C)c(C)c1)c1ccc(OCC2CO2)c(C)c1 (racemic) | > 10 | 4.8 µM |  |  | 0.48 | inactive |  |  | 
11 | CC(C)(O)C(=O)Nc1ccc([N+](=O)[O-])c(C(F)(F)F)c1 |  | inactive |  |  |  |  |  |  | 
12 | CC[Si](CC)(c1ccc(OC[C@H](O)CO)c(C)c1)c1ccc(OC[C@H](O)C(C)(C)C)c(C)c1 | 6.7 | 2.1 µM |  |  | 0.31 |  |  |  | 
13 | CC[Si](CC)(c1ccc(O)c(C)c1)c1ccc(OC[C@H](O)C(C)(C)C)c(C)c1 | > 10 | 8.2 µM |  |  |  |  |  |  | 
14 | CC[Si](CC)(c1ccc(OCC(=O)C(C)(C)C)c(C)c1)c1ccc(OC[C@H](O)CO)c(C)c1 | 4 | 3.7 µM |  | inactive | 0.93 |  |  |  | 
15 | CC[Si](CC)(c1ccc(NC[C@@H](O)CO)c(C)c1)c1ccc(OCC(=O)C(C)(C)C)c(C)c1 | > 10 | 7 µM |  |  |  |  |  |  | 
16 | CC[Si](CC)(c1ccc(OCC(O)CO)c(C)c1)c1ccc(OCC(O)C(C)(C)C)c(C)c1 (mixture of isomers) | 6.8 | 0.92 µM |  |  | 0.14 | inactive |  |  | 
